# Columns and labels:
# [1] = (§1) Antiviral activity against ROJO virus strain in PBLs (peripheral blood lymphocytes); assay type: functional, cell-based; conditions: Homo sapiens
# Method in brief: (§2)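 PBMCs isolated from hepatitis- and HIV-seronegative donors by Ficoll-Hypaque gradient and stimulated 3 days with phytohemagglutinin/IL-2. Infected with pediatric low-passage clinical isolates or NIAID subtype isolates, in RPMI 1640 with 10% FBS, 2 mM glutamine, penicillin/streptomycin. Replication read as supernatant reverse transcriptase activity. […] Run in triplicate, with AZT as positive control.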
# [2] = (§3) Antiviral activity against subtype isolate B strain in PBLs (peripheral blood lymphocytes); assay type: functional, cell-based, Homo sapiens; conditions: Homo sapiens; method in brief: as §2
# [3] = (§4) Antiviral activity against subtype isolate A strain in PBLs (peripheral blood lymphocytes); assay type: functional, cell-based; conditions: Homo sapiens; method in brief: as §2
# [4] = system: CCRF-CEM; assay: Antiviral activity against site directed resistant isolate HIV-1 L74V in CEM cells; assay type: functional, cell-based, Homo sapiens
# Method in brief: (§5)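 CEM-SS cells infected with low-cytopathicity site-directed RT-mutant NL4-3 clones (A98G, L74V, 4XAZT = D67N/K70R/T215Y/K219Q, 4XAZT/L100I). Replication was quantified by p24 ELISA rather than cytoprotection. […] Triplicate, variation of mean about 10%.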
# [5] = (§6) Antiviral activity against multi drug resistant MDR 769 strain in PBLs (peripheral blood lymphocytes); assay type: functional, cell-based; conditions: Homo sapiens
# Method in brief: (§7)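 PBMC from hepatitis- and HIV-seronegative donors isolated by Ficoll-Hypaque gradient and stimulated 3 days with phytohemagglutinin/IL-2 before infection. Medium RPMI 1640 with 10% FBS, 2 mM glutamine, penicillin/streptomycin. Replication read as supernatant reverse transcriptase activity. […] Run in triplicate, SD within triplicate under 10%; AZT positive control.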
# [6] = Ratio of CC50/EC50 was determined; conditions: read-out: TI
# Method in brief: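 HIV-1 RF–infected CEM-SS cells (RPMI 1640, 10% heat-inactivated FBS, 2 mM glutamine, penicillin/streptomycin), plus mock-infected CEM-SS in parallel. Cell killing and viability were read by MTS/phenazine ethosulfate reduction at 490 nm 6 days after infection. […] Index = CC50 ÷ EC50. Triplicate tests.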
# [7] = (§8) Antiviral activity against subtype isolate D strain in PBLs (peripheral blood lymphocytes); assay type: functional, cell-based; conditions: Homo sapiens; method in brief: as §2
# [8] = molecular target: Human immunodeficiency virus type 1 reverse transcriptase (Human immunodeficiency virus 1, UniProt Q72547); assay: Inhibitory activity against HIV-1 Reverse Transcriptase with rCdG as the template primer
# Method in brief: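 Cell-free assay with purified recombinant HIV-1 RT (p66/p51 dimer). Activity measured as [32P]GTP incorporation into the poly(rC)/oligo(dG) homopolymer template/primer. IC50 is reported as inhibition of enzyme activity.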
# [9] = system: CCRF-CEM; assay: Antiviral activity against site directed resistant isolate HIV-1 Y181C in CEM cells; assay type: functional, cell-based, Homo sapiens
# Method in brief: (§9)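 CEM-SS cells in RPMI 1640 with 10% heat-inactivated FBS were infected with NL4-3 molecular clones carrying site-directed RT mutations. Cytoprotection from virus-induced syncytial killing was read by MTS/phenazine ethosulfate reduction (A490) 6 days after infection. […] Triplicate, variation of mean about 10%.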
# [10] = (§10) Antiviral activity against Ba-L monocyte tropic isolate strain in monocyte; assay type: functional; conditions: Homo sapiens
# Method in brief: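 Monocytes isolated from hepatitis- and HIV-seronegative donors by Ficoll-Hypaque gradient, cultured 6 days into macrophages, then infected with Ba-L. Medium RPMI 1640 with 10% FBS, 2 mM glutamine, penicillin/streptomycin. Replication read as p24 antigen by ELISA 6 days postinfection. […] Run in triplicate, with AZT as positive control.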
# [11] = system: CCRF-CEM; assay: Antiviral activity against site directed resistant isolate HIV-1 L100I in CEM cells; assay type: functional, cell-based, Homo sapiens; method in brief: as §9
# [12] = system: CCRF-CEM; assay: Antiviral activity against site directed resistant isolates in HIV-1 A98G CEM cells; assay type: functional, cell-based, Homo sapiens; method in brief: as §5
# [13] = (§11) Antiviral activity against subtype isolate O strain in PBLs (peripheral blood lymphocytes); assay type: functional, cell-based, Homo sapiens; conditions: Homo sapiens; method in brief: as §2
# [14] = system: Human immunodeficiency virus type 1 (RF/HAT ISOLATE); assay: Inhibitory concentration for cytopathicity of HIV-1RF in CEM-SS cells; assay type: functional, organism-based; conditions: Human immunodeficiency virus 1, RF
# Method in brief: (§12)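 CEM-SS cells kept in RPMI 1640 with 10% heat-inactivated FBS, 2 mM glutamine, penicillin/streptomycin. Microtiter assay with cytopathic HIV-1 RF, or mock infection for toxicity. Viability read by MTS/phenazine ethosulfate reduction (absorbance 490 nm) 6 days after infection. […] Triplicate.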
# [15] = system: CCRF-CEM; assay: Antiviral activity against site directed 4X AZT resistant isolate HIV-1 L100I in CEM cells; assay type: functional, cell-based, Homo sapiens; method in brief: as §5
# [16] = (§13) Antiviral activity against subtype isolate G strain in PBLs (peripheral blood lymphocytes); assay type: functional, cell-based; conditions: Homo sapiens; method in brief: as §2
# [17] = (§14) Antiviral activity against TEKI virus strain in PBLs (peripheral blood lymphocytes); assay type: functional, cell-based; conditions: Homo sapiens; method in brief: as §2
# [18] = system: CCRF-CEM; assay: Antiviral activity against site directed wild-type enzyme isolate HIV-1 NL4-3WT in CEM cells; assay type: functional, cell-based; conditions: Homo sapiens
# Method in brief: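 Wild-type NL4-3 in CEM-SS cells, measured both by MTS cytoprotection 6 days after infection and by p24 ELISA. The IC50 is the mean of the two methods' values.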
# [19] = system: CCRF-CEM; assay: Antiviral activity against site directed resistant isolate HIV-1 K103N in CEM cells; assay type: functional, cell-based, Homo sapiens; method in brief: as §9
# [20] = (§15) Antiviral activity against subtype isolate F strain in PBLs (peripheral blood lymphocytes); assay type: functional, cell-based, Homo sapiens; conditions: Homo sapiens; method in brief: as §2
# [21] = system: CCRF-CEM; assay: Antiviral activity against site directed resistant isolate HIV-1 V106A in CEM cells; assay type: functional, cell-based, Homo sapiens; method in brief: as §9
# [22] = (§16) Antiviral activity against subtype isolate C strain in PBLs (peripheral blood lymphocytes); assay type: functional, cell-based; conditions: Homo sapiens; method in brief: as §2
# [23] = system: CCRF-CEM; assay: Antiviral activity against site directed 4X AZT resistant isolate HIV-1 in CEM cells; assay type: functional, cell-based, Homo sapiens
# [24] = system: CEM-SS; assay: Concentration required for cytotoxicity against mock infected CEM-SS cells; assay type: functional; conditions: Homo sapiens; method in brief: as §12
# [25] = (§17) Antiviral activity against SLKA virus strain in PBLs (peripheral blood lymphocytes); assay type: functional, cell-based; conditions: Homo sapiens; method in brief: as §2
# [26] = system: CCRF-CEM; assay: Antiviral activity against site directed resistant isolate HIV-1 V179D in CEM cells; assay type: functional, cell-based, Homo sapiens; method in brief: as §9
# [27] = system: CCRF-CEM; assay: Antiviral activity against site directed resistant isolate HIV-1 K101E in CEM cells; assay type: functional, cell-based, Homo sapiens
# [28] = system: CCRF-CEM; assay: Antiviral activity against site directed resistant isolate HIV-1 Y188C in CEM cells; assay type: functional, cell-based, Homo sapiens; method in brief: as §9
# [29] = (§18) Antiviral activity against subtype isolate E strain in PBLs (peripheral blood lymphocytes); assay type: functional, cell-based; conditions: Homo sapiens
# [30] = as §6; assay type: ADME, cell-based; conditions: human, read-out: TC50 (the source's name); method in brief: as §7
# [31] = as §13; assay type: ADME, cell-based; conditions: human, read-out: TC50 (the source's name); method in brief: as §7
# [32] = (§19) Antiviral activity against WEJO virus strain in PBLs (peripheral blood lymphocytes); assay type: ADME, cell-based; conditions: human, read-out: TC50 (the source's name); method in brief: as §7
# [33] = as §3; assay type: functional, cell-based; conditions: Homo sapiens; method in brief: as §2
# [34] = as §17; assay type: ADME, cell-based; conditions: human, read-out: TC50 (the source's name); method in brief: as §7
# [35] = as §10; assay type: ADME; conditions: human, monocytes; read-out: TC50 (the source's name)
# Method in brief: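 Monocytes isolated from hepatitis- and HIV-seronegative donors by Ficoll-Hypaque gradient, cultured 6 days, then infected. Medium RPMI 1640 with 10% FBS, 2 mM glutamine, penicillin/streptomycin. Virus replication measured by p24 antigen ELISA 6 days postinfection. […] Run in triplicate, SD within triplicate under 10%; AZT positive control.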
# [36] = as §1; assay type: ADME, cell-based; conditions: human, read-out: TC50 (the source's name); method in brief: as §7
# [37] = as §11; assay type: functional, cell-based; conditions: Homo sapiens; method in brief: as §2
# [38] = as §18; assay type: functional, cell-based; conditions: Homo sapiens; method in brief: as §2; remark: listed apart in the source
# [39] = as §3; assay type: ADME, cell-based; conditions: human, read-out: TC50 (the source's name); method in brief: as §7
# [40] = as §15; assay type: ADME, cell-based; conditions: human, read-out: TC50 (the source's name); method in brief: as §7
# [41] = as §8; assay type: ADME, cell-based; conditions: human, read-out: TC50 (the source's name); method in brief: as §7
# [42] = as §11; assay type: ADME, cell-based; conditions: human, read-out: TC50 (the source's name); method in brief: as §7
# [43] = as §14; assay type: ADME, cell-based; conditions: human, read-out: TC50 (the source's name); method in brief: as §7
# [44] = as §18; assay type: ADME, cell-based; conditions: human, read-out: TC50 (the source's name); method in brief: as §7
# [45] = as §19; assay type: functional, cell-based; conditions: Homo sapiens; method in brief: as §2
# [46] = as §4; assay type: ADME, cell-based; conditions: human, read-out: TC50 (the source's name); method in brief: as §7
# [47] = cells; conditions: Homo sapiens
# [48] = as §16; assay type: ADME, cell-based; conditions: human, read-out: TC50 (the source's name); method in brief: as §7
# [49] = as §15; assay type: functional, cell-based; conditions: Homo sapiens; method in brief: as §2
smiles,measurement,setting,value
CCOC(=O)CCCC=C(c1cc(Br)c(OC)c(C(=O)OC)c1)c1cc(Br)c(OC)c(C(=O)OC)c1,IC50,[1],200 nM
same,IC50,[2],4900 nM
same,IC50,[3],200 nM
same,IC50,[4],352 nM
same,IC50,[5],6300 nM
same,selectivity ratio,[6],2360
same,IC50,[7],30 nM
same,IC50,[8],359 nM
same,IC50,[9],4400 nM
same,IC50,[10],4400 nM
same,IC50,[11],15 nM
same,IC50,[12],15 nM
same,IC50,[13],21000 nM
same,EC50,[14],7 nM
same,IC50,[15],370 nM
same,IC50,[16],400 nM
same,IC50,[17],1000 nM
same,IC50,[18],440 nM
same,IC50,[19],460 nM
same,IC50,[20],760 nM
same,IC50,[21],7020 nM
same,IC50,[22],150 nM
same,IC50,"[23]; Homo sapiens, CCRF-CEM",70 nM
same,CC50,[24],16500 nM
same,IC50,[25],1100 nM
same,IC50,[26],2500 nM
same,IC50,[27],957 nM
same,IC50,[28],1800 nM
same,IC50,[29],100 nM
Cc1ccnc2c1NC(=O)c1cccnc1N2C1CC1 [NEVIRAPINE],IC50,[4],61 nM
same,IC50,[9],8270 nM
same,IC50,[11],180 nM
same,IC50,[12],222 nM
same,IC50,[15],207 nM
same,IC50,[18],29 nM
same,IC50,[19],1440 nM
same,IC50,[21],1880 nM
same,IC50,"[23]; Homo sapiens, CCRF-CEM",8 nM
same,IC50,[26],70 nM
same,IC50,[27],5 nM
same,IC50,[28],8300 nM
Cc1cn([C@H]2C[C@H](N=[N+]=[N-])[C@@H](CO)O2)c(=O)[nH]c1=O [ZIDOVUDINE],IC50,[1],1 nM
same,CC50,[30],> 172000 nM
same,IC50,[3],1 nM
same,IC50,[4],40 nM
same,CC50,[31],> 170000 nM
same,IC50,[5],25 nM
same,IC50,[7],7 nM
same,CC50,[32],> 190000 nM
same,IC50,[33],9 nM
same,CC50,[34],> 190000 nM
same,CC50,[35],> 200000 nM
same,IC50,[9],80 nM
same,IC50,[10],2 nM
same,CC50,[36],> 190000 nM
same,IC50,[11],6 nM
same,IC50,[37],1 nM
same,IC50,[38],2 nM
same,IC50,[12],8 nM
same,CC50,[39],> 200000 nM
same,IC50,[15],870 nM
same,CC50,[40],> 200000 nM
same,CC50,[41],> 200000 nM
same,IC50,[16],2 nM
same,IC50,[17],2 nM
same,CC50,[42],> 170000 nM
same,CC50,[43],> 190000 nM
same,IC50,[18],17 nM
same,IC50,[19],7 nM
same,IC50,[21],14 nM
same,IC50,[23]; ccrf-cem,82 nM
same,CC50,[44],> 170000 nM
same,IC50,[45],1 nM
same,CC50,[46],> 180000 nM
same,IC50,[25],1 nM
same,IC50,[26],20 nM
same,IC50,[47],4 nM
same,CC50,[48],> 200000 nM
same,IC50,[27],46 nM
same,IC50,[28],87 nM
same,IC50,[49],2 nM

# — ChEMBL document CHEMBL1134284, “The biological effects of structural variation at the meta position of the aromatic rings and at the end of the alkenyl chain in the alkenyldiarylmethane series of non-nucleoside reverse transcriptase inhibitors” (J Med Chem, 2001)
